Experimental data: ChEMBL document CHEMBL3867440, “Hernandezine, a Bisbenzylisoquinoline Alkaloid with Selective Inhibitory Activity against Multidrug-Resistance-Linked ATP-Binding Cassette Drug Transporter ABCB1” (J Nat Prod, 2016); call rule not given here

What was measured:
[1] = target: T1, ATP-dependent translocase ABCB1 (Homo sapiens, UniProt P08183); test: Inhibition of ABCB1 in human KBV1 cells assessed as potentiation of colchicine-induced cytotoxicity by measuring colchicine resistance ratio at 500 nM after 72 hrs by MTT assay relative to parental KB-3-1 cells (reference value: 55); type: cell-based; settings: kbv1, 72 h, 0.5 µM
In short: (§1)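 Cells were kept in drug-free DMEM with 10% FCS for 7 days before assay, then plated at 5000 cells/well for 24 h. Drug at various concentrations was added with a nontoxic fixed level of modulator for 72 h, and the read-out was MTT. IC50 came from fitted curves (≥3 experiments). RR = IC50 of the resistant line / IC50 of the parental line.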

[2] = target: T1, ATP-dependent translocase ABCB1; test: Inhibition of human ABCB1-mediated efflux transfected in HEK293 cells assessed as accumulation of fluorescent dye at 1 uM by calcein-AM dye based FACS analysis; type: cell-based; settings: hek293, 1 µM
In short: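 The HEK293 cells, transfected with human ABCB1 (parental HEK293 as control), were trypsinized and resuspended in IMDM with 5% FCS. Calcein-AM was added to 3 × 10^5 cells in 4 mL, with or without test compound (single 1 μM or a concentration series) or 3 μM tariquidar. Fluorescence was read immediately by flow cytometry. Results are the mean ± SEM of at least three experiments.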

[3] = target: T1, ATP-dependent translocase ABCB1; test: Inhibition of ABCB1 in human NCI-ADR-RES cells assessed as potentiation of doxorubicin-induced cytotoxicity by measuring doxorubicin resistance ratio at 100 nM after 72 hrs by MTT assay relative to parental OVCAR8 cells (reference value: 46); type: cell-based; settings: ovcar-8, 72 h, 0.1 µM; in short: as §1
[4] = target: T1, ATP-dependent translocase ABCB1; test: Inhibition of ABCB1 in human NCI-ADR-RES cells assessed as potentiation of vincristine-induced cytotoxicity by measuring vincristine resistance ratio at 50 nM after 72 hrs by MTT assay relative to parental OVCAR8 cells (reference value: 435); type: cell-based; settings: ovcar-8, 72 h, 0.05 µM; in short: as §1
[5] = system: KB-V1; test: Induction of apoptosis in human KBV1 cells assessed as viable cells at 1 uM after 48 hrs by Annexin V-FITC/propidium iodide staining based FACS analysis (reference value: 86.1%); type: functional; settings: KB-V1, 48 h, read-out: Activity
[6] = target: T1, ATP-dependent translocase ABCB1; test: Inhibition of ABCB1 in human KBV1 cells assessed as potentiation of doxorubicin-induced cytotoxicity by measuring doxorubicin resistance ratio at 200 nM after 72 hrs by MTT assay relative to parental KB-3-1 cells (reference value: 34); type: cell-based; settings: kbv1, 72 h, 0.2 µM; in short: as §1
[7] = system: KB 3-1; test: Induction of apoptosis in human KB-3-1 cells assessed as necrotic cells at 1 uM after 48 hrs by Annexin V-FITC/propidium iodide staining based FACS analysis (reference value: 0.7%); type: functional
[8] = target: T1, ATP-dependent translocase ABCB1; test: Inhibition of ABCB1 in human KBV1 cells assessed as potentiation of colchicine-induced cytotoxicity by measuring colchicine resistance ratio at 200 nM after 72 hrs by MTT assay relative to parental KB-3-1 cells (reference value: 55); type: cell-based; settings: kbv1, 72 h, 0.2 µM; in short: as §1
[9] = target: T1, ATP-dependent translocase ABCB1; test: Inhibition of ABCB1 in human NCI-ADR-RES cells assessed as potentiation of colchicine-induced cytotoxicity by measuring colchicine resistance ratio at 500 nM after 72 hrs by MTT assay relative to parental OVCAR8 cells (reference value: 59); type: cell-based; settings: ovcar-8, 72 h, 0.5 µM; in short: as §1
[10] = target: T1, ATP-dependent translocase ABCB1; test: Binding affinity to Vanadate-sensitive ABCB1 (unknown origin)
[11] = target: T1, ATP-dependent translocase ABCB1; test: Inhibition of ABCB1 in human KBV1 cells assessed as potentiation of doxorubicin-induced cytotoxicity at 1 uM after 72 hrs by MTT assay; type: cell-based; settings: kbv1, 72 h
In short: (§2)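 The cells were kept in drug-free medium for 7 days. They were seeded at 5000 cells/well, allowed to attach for 24 h at 37 °C, then exposed to graded doxorubicin with or without 50–500 nM test compound or 1 μM tariquidar for a further 72 h. Viability was read by MTT. Results are means of at least three independent experiments.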

[12] = target: T1, ATP-dependent translocase ABCB1; test: Inhibition of ABCB1 in human KBV1 cells assessed as potentiation of vincristine-induced cytotoxicity by measuring vincristine resistance ratio at 50 nM after 72 hrs by MTT assay relative to parental KB-3-1 cells (reference value: 356); type: cell-based; settings: kbv1, 72 h, 0.05 µM; in short: as §1
[13] = system: KB 3-1; test: Potentiation of colchicine-induced apoptosis in human KB-3-1 cells assessed as viable cells at 1 uM after 48 hrs by Annexin V-FITC/propidium iodide staining based FACS analysis (reference value: 38.9%); type: functional; settings: KB 3-1, 48 h, read-out: Activity
[14] = target: T1, ATP-dependent translocase ABCB1; test: Inhibition of ABCB1 in human NCI-ADR-RES cells assessed as potentiation of colchicine-induced cytotoxicity by measuring colchicine resistance ratio at 100 nM after 72 hrs by MTT assay relative to parental OVCAR8 cells (reference value: 59); type: cell-based; settings: ovcar-8, 72 h, 0.1 µM; in short: as §1
[15] = Cytotoxicity against HEK293 cells assessed as reduction in cell viability at 1 uM after 72 hrs by CCK8 assay; type: toxicity, cell-based; settings: human, hek293, 72 h
[16] = target: T1, ATP-dependent translocase ABCB1; test: Inhibition of ABCB1 in human NCI-ADR-RES cells assessed as potentiation of doxorubicin-induced cytotoxicity by measuring doxorubicin resistance ratio at 50 nM after 72 hrs by MTT assay relative to parental OVCAR8 cells (reference value: 46); type: cell-based; settings: ovcar-8, 72 h, 0.05 µM; in short: as §1
[17] = target: T1, ATP-dependent translocase ABCB1; test: Inhibition of human ABCB1 transfected in HEK293 cells assessed as potentiation of doxorubicin-induced cytotoxicity by measuring doxorubicin resistance ratio at 100 nM after 72 hrs by CCK8 assay relative to parental HEK293 cells (reference value: 96); type: cell-based; settings: hek293, 72 h, 0.1 µM
[18] = target: T1, ATP-dependent translocase ABCB1; test: Inhibition of ABCB1 in human KBV1 cells assessed as potentiation of vincristine-induced cytotoxicity by measuring vincristine resistance ratio at 200 nM after 72 hrs by MTT assay relative to parental KB-3-1 cells (reference value: 356); type: cell-based; settings: kbv1, 72 h, 0.2 µM; in short: as §1
[19] = target: T1, ATP-dependent translocase ABCB1; test: Inhibition of ABCB1 in human NCI-ADR-RES cells assessed as potentiation of doxorubicin-induced cytotoxicity at 1 uM after 72 hrs by MTT assay; type: cell-based; in short: as §2
[20] = target: T1, ATP-dependent translocase ABCB1; test: Inhibition of ABCB1 in human NCI-ADR-RES cells assessed as potentiation of doxorubicin-induced cytotoxicity by measuring doxorubicin resistance ratio at 200 nM after 72 hrs by MTT assay relative to parental OVCAR8 cells (reference value: 46); type: cell-based; settings: ovcar-8, 72 h, 0.2 µM; in short: as §1
[21] = system: KB 3-1; test: Potentiation of colchicine-induced apoptosis in human KB-3-1 cells assessed as early apoptotic cells at 1 uM after 48 hrs by Annexin V-FITC/propidium iodide staining based FACS analysis (reference value: 30.5%); type: functional
[22] = target: T1, ATP-dependent translocase ABCB1; test: Inhibition of ABCB1 in human NCI-ADR-RES cells assessed as potentiation of vincristine-induced cytotoxicity by measuring vincristine resistance ratio at 500 nM after 72 hrs by MTT assay relative to parental OVCAR8 cells (reference value: 435); type: cell-based; settings: ovcar-8, 72 h, 0.5 µM; in short: as §1
[23] = target: T1, ATP-dependent translocase ABCB1; test: Inhibition of ABCB1 in human KBV1 cells assessed as potentiation of doxorubicin-induced cytotoxicity by measuring doxorubicin resistance ratio at 500 nM after 72 hrs by MTT assay relative to parental KB-3-1 cells (reference value: 34); type: cell-based; settings: kbv1, 72 h, 0.5 µM; in short: as §1

T1 sequence (P08183 whole entry): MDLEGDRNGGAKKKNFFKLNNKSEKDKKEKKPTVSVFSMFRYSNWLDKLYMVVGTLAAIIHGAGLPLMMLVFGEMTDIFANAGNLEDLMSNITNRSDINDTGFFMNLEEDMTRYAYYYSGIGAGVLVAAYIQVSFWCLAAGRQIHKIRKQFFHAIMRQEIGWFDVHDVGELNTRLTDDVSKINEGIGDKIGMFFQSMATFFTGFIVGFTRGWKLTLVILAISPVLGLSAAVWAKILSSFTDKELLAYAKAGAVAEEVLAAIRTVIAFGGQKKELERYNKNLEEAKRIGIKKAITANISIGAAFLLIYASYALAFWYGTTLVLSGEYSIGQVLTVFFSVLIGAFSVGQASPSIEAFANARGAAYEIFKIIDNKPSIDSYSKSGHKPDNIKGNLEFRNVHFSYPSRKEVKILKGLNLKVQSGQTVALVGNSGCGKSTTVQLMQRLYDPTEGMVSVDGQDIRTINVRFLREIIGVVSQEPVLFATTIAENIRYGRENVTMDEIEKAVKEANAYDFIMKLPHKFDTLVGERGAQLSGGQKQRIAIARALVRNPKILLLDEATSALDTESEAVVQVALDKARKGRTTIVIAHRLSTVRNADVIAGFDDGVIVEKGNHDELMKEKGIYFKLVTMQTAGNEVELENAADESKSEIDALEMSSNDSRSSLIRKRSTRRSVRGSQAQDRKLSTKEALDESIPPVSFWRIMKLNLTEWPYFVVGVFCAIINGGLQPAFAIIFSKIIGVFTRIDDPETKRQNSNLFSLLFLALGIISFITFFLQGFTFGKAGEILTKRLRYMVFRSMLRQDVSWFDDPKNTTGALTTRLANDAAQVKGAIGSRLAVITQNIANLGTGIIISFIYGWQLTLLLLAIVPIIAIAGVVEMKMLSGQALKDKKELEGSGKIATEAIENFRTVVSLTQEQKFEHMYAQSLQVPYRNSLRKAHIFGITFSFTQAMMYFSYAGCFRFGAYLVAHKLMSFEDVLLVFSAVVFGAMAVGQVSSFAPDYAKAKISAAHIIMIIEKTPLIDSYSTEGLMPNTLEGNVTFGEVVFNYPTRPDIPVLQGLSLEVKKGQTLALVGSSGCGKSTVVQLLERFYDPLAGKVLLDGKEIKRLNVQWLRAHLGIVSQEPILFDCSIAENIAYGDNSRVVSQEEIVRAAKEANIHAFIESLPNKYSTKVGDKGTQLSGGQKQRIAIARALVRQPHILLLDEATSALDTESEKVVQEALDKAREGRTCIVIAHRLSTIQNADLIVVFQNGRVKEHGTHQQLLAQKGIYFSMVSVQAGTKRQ

COc1ccc2cc1Oc1ccc(cc1)C[C@H]1c3cc(c(OC)cc3CCN1C)Oc1c(OC)c(OC)c(OC)c3c1[C@H](C2)N(C)CC3 [HERNANDEZINE]
Ratio [1]: 3
inhibition (INH) [2]: Active
Ratio [3]: 11
Ratio [4]: 505
viability at 1 µM [5]: 87.6%
Ratio [6]: 2
Activity [7]: 0.2%
Ratio [8]: 13
Ratio [9]: 4
Ki [10]: 20 nM
inhibition (INH) [11]: Active
Ratio [12]: 325
viability at 1 µM [13]: 37.4%
Ratio [14]: 23
Activity [15]: Non-Toxic
Ratio [16]: 26
Ratio [17]: 11
Ratio [18]: 34
inhibition (INH) [19]: Active
Ratio [20]: 5
Activity [21]: 31.1%
Ratio [22]: 19
Ratio [23]: 1
